Source: ChEMBL document CHEMBL4732121, “Imidazo[1,2-a]quinoxalines for melanoma treatment with original mechanism of action” (Eur J Med Chem, 2021)
The source made the active and inactive calls. No cut-off for these calls is given here.

Legend:
A-375 [1] = assay: Antiproliferative activity against human A-375 cells assessed as reduction in cell viability measured after 96 hrs by MTT assay; type: functional, cell-based
Outline: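 A375 cells in RPMI-1640 with 10% heat-inactivated FBS, 2 mM L-glutamine and antibiotics, 37°C, 5% CO₂. Seeded at 5000 cells/well and attached overnight, then exposed to 10⁻⁵–3.2.10⁻⁹ M in 0.15% DMSO/medium for 96 h. MTT at 0.5 mg/ml final for 4 h, formazan dissolved in 10% SDS/0.01 M HCl, OD 570 nm. At least three experiments in triplicate; IC50 from sigmoidal dose–response curves.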

A-375 [2] = assay: Antitumor activity against human A-375 cells xenografted in Balb/c nude mouse assessed as change in tumor stroma at 75 mg/kg, ip administered 3 times a week during first week and twice a week for next 2 weeks measured post last dose by trichrome staining based histopathological analysis; type: functional, organism-based; settings: time 3.0 weeks
Outline: (§1)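 Balb/c nude mice given 10×10^6 A375 cells in PBS subcutaneously in the right flank under isoflurane. Groups of 6-12 allocated on Day 14 at 110-130 mm^3 mean tumor volume; dosed ip for three weeks. Drug in DMSO/Tween 80 (1:1) diluted with saline; vehicle DMSO/Tween 80/saline (1:1:8). Tumors fixed in buffered 3.7% formalin and read blind by a veterinary pathologist after mid-sagittal section.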

[3] = Inhibition of pig brain tubulin polymerization at 5 uM measured after 45 mins by turbidimetry based spectrophotometric method relative to control; type: tissue-based, Sus scrofa; settings: 0.75 h
MeWo = assay: Antiproliferative activity against human MeWo cells assessed as reduction in cell viability measured after 96 hrs by MTT assay; type: functional, cell-based
A2058 = assay: Antiproliferative activity against human A2058 cells assessed as reduction in cell viability measured after 96 hrs by MTT assay; type: functional, cell-based; settings: A2058, 96 h
IPC-298 = assay: Antiproliferative activity against human IPC-298 cells assessed as reduction in cell viability measured after 96 hrs by MTT assay; type: functional, cell-based; settings: IPC-298, 96 h
[4] = Cytotoxicity against human PBMC cells assessed as reduction in cell viability at 0.2 mM measured after 96 hrs by MTT assay; type: cell-based; settings: 200 µM
A-375 [5] = assay: Antitumor activity against human A-375 cells xenografted in Balb/c nude mouse assessed as reduction in tumor size at 75 mg/kg, ip administered 3 times a week during first week and twice a week for 2 week by caliper method relative to control; type: functional; parameters: scale not given: the % may be the effect or the level left; settings: time 3 weeks; outline: as §1
[6] = Toxicity in Balb/c nude mouse xenografted with human A-375 cells assessed as reduction in body weight at 75 mg/kg, ip administered 3 times a week during first week and twice a week for 2 week; type: organism-based; settings: in vivo, 504 h, time 3 weeks
Outline: (§2)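 Balb/c nude mice inoculated s.c. in right flank with 10×10^6 A375 cells in PBS under isoflurane; dosing started once mean tumor volume reached 110-130 mm3, groups allocated Day 14. IP dosing for three weeks; vehicle DMSO/Tween 80 (vol/vol) plus injectable saline (8 vol), solutions made daily. Body weight followed during treatment; gross pathology at study termination; n = 4 mice per group reported.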

[7] = Toxicity in Balb/c nude mouse xenografted with human A-375 cells assessed as morbidity at 75 mg/kg, ip administered 3 times a week during first week and twice a week for 2 week; type: organism-based; settings: in vivo, 504 h, time 3 weeks; outline: as §2
[8] = Toxicity in Balb/c nude mouse xenografted with human A-375 cells assessed as mortality at 75 mg/kg, ip administered 3 times a week during first week and twice a week for 2 week; type: organism-based; settings: in vivo, 504 h, time 3 weeks; outline: as §2
[9] = Toxicity in Balb/c nude mouse xenografted with human A-375 cells assessed as effect on liver pathology at 75 mg/kg, ip administered 3 times a week during first week and twice a week for 2 week measured post last dose by pathological analysis; type: organism-based; settings: in vivo, 504 h, time 3 weeks; outline: as §2
[10] = Toxicity in Balb/c nude mouse xenografted with human A-375 cells assessed as effect on spleen pathology at 75 mg/kg, ip administered 3 times a week during first week and twice a week for 2 week measured post last dose by pathological analysis; type: organism-based; settings: in vivo, 504 h, time 3 weeks; outline: as §2
[11] = Toxicity in Balb/c nude mouse xenografted with human A-375 cells assessed as effect on gut pathology at 75 mg/kg, ip administered 3 times a week during first week and twice a week for 2 week measured post last dose by pathological analysis; type: organism-based; settings: in vivo, 504 h, time 3 weeks; outline: as §2
[12] = Toxicity in Balb/c nude mouse xenografted with human A-375 cells assessed as effect on pancreas pathology at 75 mg/kg, ip administered 3 times a week during first week and twice a week for 2 week measured post last dose by pathological analysis; type: organism-based; settings: in vivo, 504 h, time 3 weeks; outline: as §2
A-375 [13] = assay: Antitumor activity against human A-375 cells xenografted in Balb/c nude mouse assessed as reduction in tumor size at 30 mg/kg, ip administered 5 times a week for 3 weeks by caliper method; type: functional, organism-based; outline: as §1
[14] = Toxicity in Balb/c nude mouse xenografted with human A-375 cells assessed as change in body weight at 30 mg/kg, ip administered 5 times a week for 3 weeks; type: organism-based; settings: in vivo, 504 h
[15] = Toxicity in Balb/c nude mouse xenografted with human A-375 cells assessed as adverse effect at 30 mg/kg, ip administered 5 times a week for 3 weeks; type: organism-based; settings: in vivo, 504 h
[16] = Toxicity in Balb/c nude mouse xenografted with human A-375 cells assessed as pathological changes at 30 mg/kg, ip administered 5 times a week for 3 weeks measured post last dose by histopathological analysis; type: organism-based; settings: in vivo, 504 h
A-375 [17] = assay: Antitumor activity against human A-375 cells xenografted in Balb/c nude mouse assessed as reduction in tumor size at 25 mg/kg, ip administered 3 times a week for 3 weeks by caliper method relative to control; type: functional; parameters: scale not given: the % may be the effect or the level left; outline: as §1
A-375 [18] = assay: Antitumor activity against human A-375 cells xenografted in Balb/c nude mouse assessed as reduction in tumor weight at 30 mg/kg, ip administered 5 times a week for 3 weeks measured post last dose; type: functional, organism-based; outline: as §1
A-375 [19] = assay: Antitumor activity against human A-375 cells xenografted in Balb/c nude mouse assessed as reduction in tumor weight at 75 mg/kg, ip administered 3 times a week during first week and twice a week for next 2 weeks measured post last dose; type: functional, organism-based; settings: time 3.0 weeks; outline: as §1
A-375 [20] = assay: Antitumor activity against human A-375 cells xenografted in Balb/c nude mouse assessed as reduction in tumor weight at 25 mg/kg, ip administered 3 times a week for 3 weeks measured post last dose; type: functional, organism-based; outline: as §1
A-375 [21] = assay: Antitumor activity against human A-375 cells xenografted in ip dosed Balb/c nude mouse assessed as reduction in tumor weight administered 3 times a week for 3 weeks measured post last dose; type: functional, organism-based; settings: dose 25-75 mg/kg
A-375 [22] = assay: Antitumor activity against human A-375 cells xenografted in ip dosed Balb/c nude mouse assessed as reduction in tumor size administered 3 times a week for 3 weeks by caliper method; type: functional, organism-based; settings: dose 25-75 mg/kg
A-375 [23] = assay: Antitumor activity against human A-375 cells xenografted in Balb/c nude mouse assessed as change in tumor stroma at 30 mg/kg, ip administered 5 times a week for 3 weeks measured post last dose by trichrome staining based histopathological analysis; type: functional, organism-based; outline: as §1
A-375 [24] = assay: Antitumor activity against human A-375 cells xenografted in Balb/c nude mouse assessed as change in tumor stroma at 25 mg/kg, ip administered 3 times a week for 3 weeks measured post last dose by trichrome staining based histopathological analysis; type: functional, organism-based; outline: as §1
A-375 [25] = assay: Antitumor activity against human A-375 cells xenografted in Balb/c nude mouse assessed as change in tumor inflammation at 75 mg/kg, ip administered 3 times a week during first week and twice a week for next 2 weeks measured post last dose by trichrome staining based histopathological analysis; type: functional, organism-based; settings: time 3.0 weeks; outline: as §1
A-375 [26] = assay: Antitumor activity against human A-375 cells xenografted in Balb/c nude mouse assessed as change in tumor inflammation at 30 mg/kg, ip administered 5 times a week for 3 weeks measured post last dose by trichrome staining based histopathological analysis; type: functional, organism-based; outline: as §1
A-375 [27] = assay: Antitumor activity against human A-375 cells xenografted in Balb/c nude mouse assessed as change in tumor inflammation at 25 mg/kg, ip administered 3 times a week for 3 weeks measured post last dose by trichrome staining based histopathological analysis; type: functional, organism-based; outline: as §1
A-375 [28] = assay: Antitumor activity against human A-375 cells xenografted in Balb/c nude mouse assessed as vascularization at 75 mg/kg, ip administered 3 times a week during first week and twice a week for next 2 weeks measured post last dose by trichrome staining based histopathological analysis; type: functional, organism-based; settings: time 3.0 weeks; outline: as §1
A-375 [29] = assay: Antitumor activity against human A-375 cells xenografted in Balb/c nude mouse assessed as vascularization at 30 mg/kg, ip administered 5 times a week for 3 weeks measured post last dose by trichrome staining based histopathological analysis; type: functional, organism-based; outline: as §1
A-375 [30] = assay: Antitumor activity against human A-375 cells xenografted in Balb/c nude mouse assessed as vascularization at 25 mg/kg, ip administered 3 times a week for 3 weeks measured post last dose by trichrome staining based histopathological analysis; type: functional, organism-based; outline: as §1
A-375 [31] = assay: Antitumor activity against human A-375 cells xenografted in Balb/c nude mouse assessed as reduction in cell invasion at 75 mg/kg, ip administered 3 times a week during first week and twice a week for next 2 weeks measured post last dose; type: functional, organism-based; settings: time 3.0 weeks; outline: as §1
A-375 [32] = assay: Antitumor activity against human A-375 cells xenografted in Balb/c nude mouse assessed as reduction in cell invasion at 30 mg/kg, ip administered 5 times a week for 3 weeks measured post last dose; type: functional, organism-based; outline: as §1
A-375 [33] = assay: Antitumor activity against human A-375 cells xenografted in Balb/c nude mouse assessed as reduction in cell invasion at 25 mg/kg, ip administered 3 times a week for 3 weeks measured post last dose; type: functional, organism-based; outline: as §1
A-375 [34] = assay: Antitumor activity against human A-375 cells xenografted in Balb/c nude mouse assessed as reduction in mitotic index at 75 mg/kg, ip administered 3 times a week during first week and twice a week for next 2 weeks measured post last dose; type: functional, organism-based; settings: time 3.0 weeks; outline: as §1
A-375 [35] = assay: Antitumor activity against human A-375 cells xenografted in Balb/c nude mouse assessed as reduction in mitotic index at 30 mg/kg, ip administered 5 times a week for 3 weeks measured post last dose; type: functional, organism-based; outline: as §1
A-375 [36] = assay: Antitumor activity against human A-375 cells xenografted in Balb/c nude mouse assessed as reduction in mitotic index at 25 mg/kg, ip administered 3 times a week for 3 weeks measured post last dose; type: functional, organism-based; outline: as §1

Work on `CNc1nc2cc(OC(F)(F)F)ccc2n2c(-c3ccc(O)c(O)c3)cnc12` yielded an IC50 (A-375 [1]; Homo sapiens, A-375, 96 h) of 199 nM.

Compound `CNc1nc2ccccc2n2c(-c3ccc(OC)c(OC)c3)cnc12` has an IC50 (A-375 [1]; Homo sapiens, A-375, 96 h) of 193 nM.

With `CNc1nc2cc(OC(F)(F)F)ccc2n2c(-c3ccc(OC)c(OC)c3)cnc12` the IC50 (A-375 [1]; Homo sapiens, A-375, 96 h) was 3490 nM.

With `CNc1nc2ccccc2n2c(-c3ccc(O)c(O)c3)cnc12` the Activity (A-375 [2]) was “inactive”, the “inhibition (INH)” value [3] was “Not Active” and the IC50 (A-375 [1]; Homo sapiens, A-375, 96 h) was 3 nM. The IC50 (MeWo) was 3 nM, the IC50 (A2058) was 4 nM and the IC50 (IPC-298) was 40 nM. For the same compound, the Activity [4] was “Non-Toxic”, the Activity (A-375 [5]) was 80% and the Activity [6] was “Toxic”. For the same compound, the Activity [7] was “Toxic”, the Activity [8] was “Toxic” and the Activity [9] was “Toxic”. For the same compound, the Activity [10] was “Toxic”, the Activity [11] was “Toxic” and the Activity [12] was “Toxic”. The Activity (A-375 [13]) was “Active”, the Activity [14] was “Non-Toxic” and the Activity [15] was “Non-Toxic”. The Activity [16] was “Non-Toxic”, the Activity (A-375 [17]) was 50% and the Activity (A-375 [18]) was “Active”. The Activity (A-375 [19]) was “Active”, the Activity (A-375 [20]) was “Active” and the Activity (A-375 [21]) was “Dose-dependent effect”. The Activity (A-375 [22]) was “Dose-dependent effect”, the Activity (A-375 [23]) was “inactive” and the Activity (A-375 [24]) was “inactive”. For the same compound, the Activity (A-375 [25]) was “inactive”, the Activity (A-375 [26]) was “inactive” and the Activity (A-375 [27]) was “inactive”. For the same compound, the Activity (A-375 [28]) was “inactive”, the Activity (A-375 [29]) was “inactive” and the Activity (A-375 [30]) was “inactive”. For the same compound, the Activity (A-375 [31]) was “Active”, the Activity (A-375 [32]) was “Active” and the Activity (A-375 [33]) was “Active”. The Activity (A-375 [34]) was “Active”, the Activity (A-375 [35]) was “Active” and the Activity (A-375 [36]) was “Active”.

`CNc1nc2ccccc2n2ccnc12` gave an IC50 (A-375 [1]; Homo sapiens, A-375, 96 h) of over 10000 nM.

Work on `NCCNc1nc2ccccc2n2c(-c3ccc(O)c(O)c3)cnc12` yielded an IC50 (A-375 [1]; a-375) of 1700 nM.

`CNc1nccn2c(-c3ccc(O)c(O)c3)cnc12` gave an IC50 (A-375 [1]; Homo sapiens, A-375, 96 h) of over 10000 nM.
